Assays:
Format in all cases: functional
[1] = tested on: CCRF-CEM; assay: Cytotoxicity against human CCRF-CEM cells
[2] = tested on: HL-60(TB); assay: Cytotoxicity against human HL-60(TB) cells
How it was run: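 Tested within the NCI 60-cell-line screen, with GI50 as the read-out. Values are the average of two independent experiments. The lowest concentration tested was 10 nM.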

[3] = tested on: K562; assay: Cytotoxicity against human K562 cells
How it was run: (§1)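 Tested in a 60-cell-line human tumor panel screen; the read-out is growth inhibition, reported as GI50 for each cell line.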

[4] = tested on: MOLT-4; assay: Cytotoxicity against human MOLT4 cells; how it was run: as §1
[5] = tested on: A549; assay: Cytotoxicity against human A549 cells; how it was run: as §1
[6] = Cytotoxicity against human EKVX cells; how it was run: as §1
[7] = tested on: NCI-H226; assay: Cytotoxicity against human NCI-H226 cells; how it was run: as §1
[8] = tested on: NCI-H23; assay: Cytotoxicity against human NCI-H23 cells; how it was run: as §1
[9] = tested on: COLO 205; assay: Cytotoxicity against human COLO205 cells; how it was run: as §1
[10] = tested on: HCT-116; assay: Cytotoxicity against human HCT116 cells; how it was run: as §1
[11] = Cytotoxicity against human HCT15 cells; how it was run: as §1
[12] = tested on: HT-29; assay: Cytotoxicity against human HT-29 cells; how it was run: as §1
[13] = tested on: SF-295; assay: Cytotoxicity against human SF295 cells; how it was run: as §1
[14] = tested on: SF-539; assay: Cytotoxicity against human SF539 cells; how it was run: as §1
[15] = tested on: SNB-75; assay: Cytotoxicity against human SNB75 cells
How it was run: (§2)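 Cell line run as part of the 60-cell-line screening panel; growth inhibition was reported as a GI50 for each line.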

[16] = tested on: U-251; assay: Cytotoxicity against human U251 cells; how it was run: as §2
[17] = tested on: LOX IMVI; assay: Cytotoxicity against human LOXIMVI cells; how it was run: as §1
[18] = tested on: M14; assay: Cytotoxicity against human M14 cells; how it was run: as §1
[19] = tested on: MDA-MB-435; assay: Cytotoxicity against human MDA-MB-435 cells; how it was run: as §1
[20] = tested on: NCI-H322M; assay: Cytotoxicity against human NCI-H322M cells; how it was run: as §1
[21] = tested on: NCI-H460; assay: Cytotoxicity against human NCI-H460 cells; how it was run: as §1
[22] = tested on: SK-MEL-2; assay: Cytotoxicity against human SK-MEL-2 cells; how it was run: as §1
[23] = tested on: SK-MEL-5; assay: Cytotoxicity against human SK-MEL-5 cells; how it was run: as §1
[24] = Cytotoxicity against human UACC257 cells; how it was run: as §2
[25] = Cytotoxicity against human UACC62 cells; how it was run: as §2
[26] = tested on: IGROV-1; assay: Cytotoxicity against human IGROV1 cells; how it was run: as §1
[27] = Cytotoxicity against human OVCAR3 cells; how it was run: as §1
[28] = Cytotoxicity against human OVCAR4 cells; how it was run: as §1
[29] = Cytotoxicity against human NCI-ADR-RES cells; how it was run: as §1
[30] = tested on: SK-OV-3; assay: Cytotoxicity against human SKOV3 cells; how it was run: as §1
[31] = tested on: 786-0; assay: Cytotoxicity against human 786-0 cells; how it was run: as §1
[32] = tested on: A498; assay: Cytotoxicity against human A498 cells; how it was run: as §1
[33] = tested on: ACHN; assay: Cytotoxicity against human ACHN cells; how it was run: as §1
[34] = tested on: CAKI-1; assay: Cytotoxicity against human Caki1 cells; how it was run: as §1
[35] = tested on: RXF 393; assay: Cytotoxicity against human RXF393 cells; how it was run: as §1
[36] = tested on: SN12C; assay: Cytotoxicity against human SN12C cells; how it was run: as §1
[37] = Cytotoxicity against human UO31 cells; how it was run: as §2
[38] = tested on: PC-3; assay: Cytotoxicity against human PC3 cells; how it was run: as §1
[39] = tested on: MCF7; assay: Cytotoxicity against human MCF7 cells; how it was run: as §1
[40] = tested on: MDA-MB-231; assay: Cytotoxicity against human MDA-MB-231 cells; how it was run: as §1
[41] = tested on: BT-549; assay: Cytotoxicity against human BT549 cells; how it was run: as §1
[42] = tested on: T47D; assay: Cytotoxicity against human T47D cells; how it was run: as §2
[43] = tested on: MDA-MB-468; assay: Cytotoxicity against human MDA-MB-468 cells; how it was run: as §1
[44] = read-out: pLC50 (the source's name) (converted)

`COc1cc(/C=C/c2cc(O)c3ccn(C)c3c2)cc2c1O[C@]1(C)CC[C@@H](O)C(C)(C)[C@H]1C2` showed a GI50 [1] of 0.38 µM, a CC50 [1, 44] of over 100 µM and a TGI ([1]; read-out: pTGI (converted)) of over 100 µM. It also gave a GI50 [2] of 1.23 µM, a CC50 [2, 44] of over 100 µM and a TGI ([2]; read-out: pTGI (converted)) of 58.9 µM. The GI50 [3] was 0.794 µM, the CC50 [3, 44] was over 100 µM and the TGI ([3]; read-out: pTGI (converted)) was over 100 µM. For the same compound, the GI50 [4] was 0.447 µM, the CC50 [4, 44] was over 100 µM and the TGI ([4]; read-out: pTGI (converted)) was 10.2 µM. The GI50 [5] was 4.9 µM, the CC50 [5, 44] was over 100 µM and the TGI ([5]; read-out: pTGI (converted)) was 64.6 µM. The GI50 [6] was 4.27 µM, the CC50 [6, 44] was over 100 µM and the TGI ([6]; read-out: pTGI (converted)) was 85.1 µM. It also gave a GI50 [7] of 11.5 µM, a CC50 [7, 44] of 64.6 µM and a TGI ([7]; read-out: pTGI (converted)) of 26.9 µM. For the same compound, the GI50 [8] was 2.45 µM, the CC50 [8, 44] was over 100 µM and the TGI ([8]; read-out: pTGI (converted)) was 30.2 µM. The GI50 [9] was 1.66 µM, the CC50 [9, 44] was 7.08 µM and the TGI ([9]; read-out: pTGI (converted)) was 3.47 µM. For the same compound, the GI50 [10] was 1.17 µM, the CC50 [10, 44] was over 100 µM and the TGI ([10]; read-out: pTGI (converted)) was 47.9 µM. For the same compound, the GI50 ([11]; HCT-15) was 0.832 µM, the CC50 ([11]; HCT-15, read-out: pLC50 (the source's name) (converted)) was over 100 µM and the TGI ([11]; HCT-15, read-out: pTGI (converted)) was 4.37 µM. The GI50 [12] was 1.86 µM, the CC50 [12, 44] was 63.1 µM and the TGI ([12]; read-out: pTGI (converted)) was 7.41 µM. The GI50 ([13]; read-out: GI50) was 0.76 µM, the GI50 ([13]; read-out: pGI50 (converted)) was 0.759 µM and the TGI ([13]; read-out: pTGI (converted)) was 2.75 µM. For the same compound, the GI50 [14] was 0.105 µM, the TGI ([14]; read-out: pTGI (converted)) was 1.38 µM and the GI50 [15] was 0.138 µM. For the same compound, the CC50 [15, 44] was 93.3 µM, the TGI ([15]; read-out: pTGI (converted)) was 8.91 µM and the GI50 [16] was 0.417 µM. The CC50 [16, 44] was over 100 µM, the TGI ([16]; read-out: pTGI (converted)) was 63.1 µM and the GI50 [17] was 0.977 µM. For the same compound, the CC50 [17, 44] was over 100 µM, the TGI ([17]; read-out: pTGI (converted)) was 50.1 µM and the GI50 [18] was 0.525 µM. It also gave a CC50 [18, 44] of over 100 µM, a TGI ([18]; read-out: pTGI (converted)) of 4.37 µM and a GI50 [19] of 1.45 µM. It also gave a CC50 [19, 44] of over 100 µM, a TGI ([19]; read-out: pTGI (converted)) of 47.9 µM and a GI50 [20] of 12.9 µM. The CC50 [20, 44] was over 100 µM, the TGI ([20]; read-out: pTGI (converted)) was over 100 µM and the GI50 [21] was 1.66 µM. For the same compound, the CC50 [21, 44] was over 100 µM, the TGI ([21]; read-out: pTGI (converted)) was over 100 µM and the GI50 [22] was 0.692 µM. The CC50 [22, 44] was over 100 µM, the TGI ([22]; read-out: pTGI (converted)) was 12.9 µM and the GI50 [23] was 1.15 µM. The CC50 [23, 44] was 5.25 µM, the TGI ([23]; read-out: pTGI (converted)) was 2.45 µM and the GI50 ([24]; UACC-257) was 1.74 µM. It also gave a CC50 ([24]; UACC-257, read-out: pLC50 (the source's name) (converted)) of over 100 µM, a TGI ([24]; UACC-257, read-out: pTGI (converted)) of 8.13 µM and a GI50 ([25]; UACC-62) of 0.316 µM. For the same compound, the CC50 ([25]; UACC-62, read-out: pLC50 (the source's name) (converted)) was 77.6 µM, the TGI ([25]; UACC-62, read-out: pTGI (converted)) was 2.09 µM and the GI50 [26] was 2.82 µM. For the same compound, the CC50 [26, 44] was over 100 µM, the TGI ([26]; read-out: pTGI (converted)) was 46.8 µM and the GI50 ([27]; OVCAR-3) was 4.79 µM. It also gave a CC50 ([27]; OVCAR-3, read-out: pLC50 (the source's name) (converted)) of over 100 µM, a TGI ([27]; OVCAR-3, read-out: pTGI (converted)) of 42.7 µM and a GI50 ([28]; OVCAR-4) of 4.27 µM. It also gave a CC50 ([28]; OVCAR-4, read-out: pLC50 (the source's name) (converted)) of over 100 µM, a TGI ([28]; OVCAR-4, read-out: pTGI (converted)) of over 100 µM and a GI50 [29] of 9.55 µM. For the same compound, the CC50 [29, 44] was over 100 µM, the TGI ([29]; read-out: pTGI (converted)) was 69.2 µM and the GI50 [30] was 3.02 µM. For the same compound, the LC50 [30] was over 100 µM, the TGI ([30]; read-out: pTGI (converted)) was 72.4 µM and the GI50 [31] was 0.186 µM. The LC50 (concentration killing 50% of cells) [31] was over 100 µM, the GI50 [32] was 6.03 µM and the CC50 [32, 44] was 89.1 µM. The TGI ([32]; read-out: pTGI (converted)) was 38.9 µM, the GI50 [33] was 0.776 µM and the LC50 (concentration killing 50% of cells) [33] was over 100 µM. It also gave a TGI ([33]; read-out: pTGI (converted)) of 55 µM, a GI50 [34] of 2.29 µM and an LC50 [34] of over 100 µM. It also gave a TGI ([34]; read-out: pTGI (converted)) of 21.9 µM, a GI50 [35] of 0.0302 µM and an LC50 [35] of 8.71 µM. The TGI ([35]; read-out: pTGI (converted)) was 0.12 µM, the GI50 [36] was 6.92 µM and the LC50 [36] was over 100 µM. For the same compound, the TGI ([36]; read-out: pTGI (converted)) was 91.2 µM, the GI50 ([37]; UO-31) was 0.437 µM and the LC50 ([37]; UO-31) was over 100 µM. For the same compound, the TGI ([37]; UO-31, read-out: pTGI (converted)) was 7.24 µM, the GI50 [38] was 0.575 µM and the LC50 [38] was over 100 µM. For the same compound, the TGI ([38]; read-out: pTGI (converted)) was 67.6 µM, the GI50 [39] was 0.741 µM and the LC50 [39] was over 100 µM. The TGI ([39]; read-out: pTGI (converted)) was 42.7 µM, the GI50 [40] was 1.12 µM and the LC50 [40] was over 100 µM. It also gave a TGI ([40]; read-out: pTGI (converted)) of 28.2 µM, a GI50 [41] of 1.55 µM and a CC50 [41, 44] of over 100 µM. The TGI ([41]; read-out: pTGI (converted)) was 39.8 µM, the GI50 [42] was 5.62 µM and the CC50 [42, 44] was over 100 µM. The TGI ([42]; read-out: pTGI (converted)) was 60.3 µM, the GI50 [43] was 1.02 µM and the LC50 [43] was over 100 µM. For the same compound, the TGI ([43]; read-out: pTGI (converted)) was 14.1 µM.
